# CHRM1 antagonist – antagonists of human M1 muscarinic receptor | P11229 | CHO-K1 hM1, Fluo-8 calcium fluorescence, ACh EC80 antagonist | inhibition, % at 3 µM | 1.3% of 360,000 active | AID 588852;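 active = percent inhibition above its own plate's cutoff, namely the mean of that plate's compound wells plus 3 SD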;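 note: peak over basal fluorescence ratio during 140 s after agonist addition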
# Target sequence (P11229 whole entry, looked up): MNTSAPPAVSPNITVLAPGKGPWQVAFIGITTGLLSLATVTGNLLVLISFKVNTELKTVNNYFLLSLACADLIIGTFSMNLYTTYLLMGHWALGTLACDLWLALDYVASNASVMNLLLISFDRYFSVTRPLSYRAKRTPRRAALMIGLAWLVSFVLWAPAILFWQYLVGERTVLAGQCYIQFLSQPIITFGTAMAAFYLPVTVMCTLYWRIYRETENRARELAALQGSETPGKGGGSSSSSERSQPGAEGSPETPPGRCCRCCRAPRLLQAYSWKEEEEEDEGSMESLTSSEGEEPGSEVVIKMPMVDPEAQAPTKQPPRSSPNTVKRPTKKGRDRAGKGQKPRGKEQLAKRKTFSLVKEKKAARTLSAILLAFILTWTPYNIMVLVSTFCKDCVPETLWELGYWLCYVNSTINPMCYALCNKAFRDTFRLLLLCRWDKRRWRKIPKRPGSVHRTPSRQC
# CHRM5 antagonist – CHRM5 antagonism in calcium assay; P08912; CHO-hM5 cells, Fluo-8 calcium fluorescence, ACh EC80; inhibition, % at 3 µM; 0.59% of 360,000 active; AID 624040;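 active = inhibition above a per-plate cutoff, the mean of that plate's test compounds plus 3 SD, cut at about 27% in these data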
# CHRM5 agonist – agonists of human muscarinic M5 receptor (CHRM5); P08912; CHO-K1 hM5 cells, Fluo-8 calcium fluorescence; 0% DMSO wells, 100% maximal acetylcholine response; activation, % at 3 µM; 0.19% of 360,000 active; AID 624037;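 active = activation above the run's mean over test compounds plus 3 SD, cut at about 23% in these data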;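 note: signal is peak over basal fluorescence ratio across the kinetic read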
# M1 ag – human M1 muscarinic receptor agonism. activation, % at 3 µM. CHO-K1 hM1, Fluo-8 calcium fluorescence, agonist mode; 0% DMSO, 100% acetylcholine EC100. 0.33% of 360,000 active;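 active = activation above the run's mean compound activation plus 3 SD, cut at about 16% in these data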;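 note: peak over basal fluorescence ratio within a 140 s kinetic read after compound addition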
# M5 PAM – positive allosteric modulators of human muscarinic M5 receptor | CHO-K1 hM5, Fluo-8 calcium, ACh EC20 PAM; 0% = ACh EC20, 100% = ACh EC100 | activation, % at 3 µM | 0.3% of 360,000 active;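 active = activation above the run cutoff, the mean activation of all test compounds plus 3 SD, cut at about 18% in these data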
#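 Measured by: Fluo-8 calcium fluorescence; material: human M5 receptor in CHO-K1 cells; schedule: Post-acetylcholine fluorescence recording 140 s; benchmarks: low control EC20 acetylcholine (0%), high control EC100 acetylcholine (100%); read-out: Max/basal fluorescence ratio as % of EC20–EC100 ACh window; compound: single dose, 3 µM nominal final test concentration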
# CHRM1 PAM – positive allosteric modulators of human M1 muscarinic receptor; CHO-K1 hM1, Fluo-8 calcium fluorescence, ACh EC20; 0% = ACh EC20, 100% = maximal ACh; activation, % at 3 µM; AID 588819; 0.088% of 360,000 active; in the data active = activation above about 19%, passing the limit was not always enough
# Hits are given with their value; i = inactive; nt = no result given. A selection: hits, their analogues and other compounds. The true share with any hit is near 2.2%.
SMILES,CHRM1 antagonist,CHRM5 antagonist,CHRM5 agonist,M1 ag,M5 PAM,CHRM1 PAM
C[N+]1(CC#CC(O)(c2ccccc2)c2ccccc2)CCCC1,99.6,98.8,i,i,i,i
COc1cc(N)c(Cl)cc1C(=O)OCC(=O)NC(=O)NCc1ccco1,i,i,i,i,i,i
CCOC(=O)C1(C)CCCN1C(=O)c1cncc(Br)c1 (configuration not stated),i,i,i,i,i,i
CCCCCc1ccc(OCCOCCn2c[n+](C)c3ccccc32)c(CCCCC)c1,79.3,i,i,i,i,i
O=C(CNC1CCCCC1)Nc1cccc([N+](=O)[O-])c1,i,i,i,i,i,i
CC(C)(C)N(CC#CCC1(O)c2ccccc2-c2ccccc21)CCO,i,i,i,i,i,i
COc1ccccc1N1CCN(CC(=O)Nc2cc(C)nn2-c2nc(C)cc(C)n2)CC1,i,i,i,i,i,i
CN1CCN(c2ccc3c(c2)OC[C@@H](Cc2ccccc2)NS3(=O)=O)CC1,nt,i,i,nt,i,nt
CC1(c2ccccc2)NC(=O)N(CC(=O)NC(=O)NC2CCCC2)C1=O (configuration not stated),i,i,i,i,i,i
C[C@@H]1CN([C@H](C)CO)S(=O)(=O)c2ccc(C#Cc3ccccc3F)cc2O[C@H]1CN(C)C(=O)c1ccc2c(c1)OCO2,27,i,i,i,i,i
CC(C)Oc1ccc(OCCCN2CCCCCC2)cc1,36,i,i,i,i,i
COC(=O)c1ccc(CN2CCN(C3CCCC3)C(CCO)C2)cc1 (configuration not stated),92,i,i,i,i,i
C[C@H](CO)N1C[C@H](C)[C@@H](CN(C)C(=O)Nc2ccc(C(F)(F)F)cc2)Oc2ccc(NC(=O)CCC(F)(F)F)cc2C1=O,i,i,i,i,i,i
COc1cc(CN2CC(=O)N(c3ccccc3Cl)C2=S)cc(OC)c1OC,34.1,i,i,i,i,i
Cc1ccc(CNC(=O)Nc2ccc(OC(F)(F)F)cc2)n1C,i,i,i,i,i,i
O=C(Cc1ccccc1)c1ccccc1C(=O)N1CCCCC1,i,i,i,i,i,i
N#Cc1ccsc1NC(=O)CCN1CCN(C(c2ccccc2)c2ccccc2)CC1,29.8,i,i,i,i,i
Clc1ccc(OCCN2CCOCC2)cc1Cl,i,i,i,i,i,i
C[C@H](CO)N1C[C@H](C)[C@@H](CN(C)Cc2ccc(O)cc2)OCc2cnnn2CCCC1=O,i,i,i,i,i,i
O=C(CSc1n[nH]c(=O)n1-c1cccnc1)N1CCOCC1,i,i,i,i,20,i
CC(=O)c1ccc(OCC(O)CN2CCN(c3ccc(F)cc3)CC2)cc1 (configuration not stated),i,i,i,i,i,i
CCN(CC)CCCn1c(C)cc2c(c1=O)C(c1cccc(Cl)c1)C(C#N)=C(N)O2 (configuration not stated),60,i,i,i,i,i
OCCC1CN(Cc2cnc(-c3ccccc3)s2)CCN1C1CCCC1 (configuration not stated),39,i,i,i,i,i
CN(C)c1ccc(CC(=O)N2CCCC(c3cc(C(=O)Nc4ccc(C(C)(C)C)cc4)no3)C2)cc1 (configuration not stated),29,i,i,i,i,i
COC(=O)c1cc(Cl)nc2ccccc12,i,i,i,i,21.4,i
SMILES,CHRM1 antagonist,CHRM5 antagonist,CHRM5 agonist,M1 ag,M5 PAM,CHRM1 PAM
Cc1nccn1CCc1n[nH]c(=S)n1Cc1ccccc1,60,33,i,i,i,i
CC/C(=N\NC(=O)c1nnn(-c2nonc2N)c1-c1cccs1)c1ccccc1,i,i,i,i,i,i
COc1ccccc1C(=O)N(CCC1CCCN1C)c1nc2ccccc2s1 (configuration not stated),51,27,i,i,i,i
O=C1Nc2c(Cl)cc(Cl)cc2C1=O,i,i,i,16,i,i
CCCCOC(=O)C1=C(C)NC(=O)NC1c1ccc(OC)cc1 (configuration not stated),i,i,i,i,18.1,i
O=C(c1ccccc1)N1N=C(c2ccccc2)CC1c1ccccc1O (configuration not stated),i,i,i,i,i,i
CCC1(c2ccc(F)cc2)NC(=O)N(CC(=O)N2CCc3ccccc32)C1=O (configuration not stated),i,i,38,24,i,i
CC(=O)N1CCN(C(c2ccccc2)c2ccccc2)CC1,i,i,i,i,i,i
Cc1cc(Cl)cc(Cl)c1OCCN1CCCC1,i,i,i,i,24,i
CCCn1nnnc1NCc1ccc(N2CCCC2)cc1,57.7,i,i,i,i,i
CN1CCN(C(c2cccc(Cl)c2)c2ccccc2Cl)CC1 (configuration not stated),88,87,i,i,i,i
CCn1c(C)nc2cc(C(=O)NNC(=S)NC(=O)c3ccccc3)ccc21,i,i,i,i,i,i
CCN1CCc2c(sc(NC(=O)Cc3ccccc3)c2C(N)=O)C1,i,i,i,i,i,i
COc1ccccc1CNc1nc(NCCNC(C)=O)c2sccc2n1,i,i,i,i,i,i
Cc1ccc(-c2cc(C(=O)N3CCN(c4ccccc4O)CC3)c3ccccc3n2)cc1,i,i,i,i,i,i
CCCN(CCC)CCCNc1ccc(C(=O)Nc2cccc(OC)c2)cc1[N+](=O)[O-],40,i,i,i,i,i
O=C(COc1ccccc1)N1c2ccccc2Sc2ccccc21,i,i,i,i,i,i
OC(C#CCN1CCCC1)c1ccccc1 (configuration not stated),i,i,i,i,i,i
COCCNC(=S)N1CCN(c2cccc(C)c2C)CC1,i,28,i,i,i,i
COc1ccc(/C=C(\NC(=O)c2ccco2)C(=O)N2CCCCC2)cc1,i,i,i,i,i,i
N=C1/C(=C\c2coc3ccccc3c2=O)C(=O)N=C2SC=CN12,41,34,109,47,i,i
CC1OC(CC(=O)O)CC2=C1C(=O)c1c(O)cccc1C2=O (configuration not stated),46,49,i,i,i,i
CC(=O)c1ccc(N2CCN(CC(O)COC(c3ccccc3)c3ccccc3C)CC2)cc1 (configuration not stated),101,32,i,i,i,i
Cc1ccccc1OCCC(=O)OCC(=O)NC1CC1,i,i,i,i,i,i
CCn1ncc(C2=NOC(C(=O)Nc3cc(OC)c(Cl)cc3OC)C2)c1C (configuration not stated),i,i,i,i,i,i
CC(C)Oc1ccc(N2CC(C(=O)NC3=NCCS3)CC2=O)cc1 (configuration not stated),i,i,i,i,i,i
NC(Cc1c[nH]c2ccccc12)C(=O)NCc1ccco1 (configuration not stated),i,i,i,i,i,i
